Source: PubChem BioAssay
TRPC6 act: mouse TRPC6 channel activation. B-score at 10 µM. HEK293-TRPC6 membrane potential dye fluorescence; active compounds read high. Q61143. AID 2550. 0.13% of 310,000 active;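 active means B-score of the integrated fluorescence ratio above library mean plus 3 SD, and starting fluorescence ratio within library mean plus 5 SD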;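 further: higher score means more depolarization so channel activation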
Target sequence (Q61143 whole entry, looked up): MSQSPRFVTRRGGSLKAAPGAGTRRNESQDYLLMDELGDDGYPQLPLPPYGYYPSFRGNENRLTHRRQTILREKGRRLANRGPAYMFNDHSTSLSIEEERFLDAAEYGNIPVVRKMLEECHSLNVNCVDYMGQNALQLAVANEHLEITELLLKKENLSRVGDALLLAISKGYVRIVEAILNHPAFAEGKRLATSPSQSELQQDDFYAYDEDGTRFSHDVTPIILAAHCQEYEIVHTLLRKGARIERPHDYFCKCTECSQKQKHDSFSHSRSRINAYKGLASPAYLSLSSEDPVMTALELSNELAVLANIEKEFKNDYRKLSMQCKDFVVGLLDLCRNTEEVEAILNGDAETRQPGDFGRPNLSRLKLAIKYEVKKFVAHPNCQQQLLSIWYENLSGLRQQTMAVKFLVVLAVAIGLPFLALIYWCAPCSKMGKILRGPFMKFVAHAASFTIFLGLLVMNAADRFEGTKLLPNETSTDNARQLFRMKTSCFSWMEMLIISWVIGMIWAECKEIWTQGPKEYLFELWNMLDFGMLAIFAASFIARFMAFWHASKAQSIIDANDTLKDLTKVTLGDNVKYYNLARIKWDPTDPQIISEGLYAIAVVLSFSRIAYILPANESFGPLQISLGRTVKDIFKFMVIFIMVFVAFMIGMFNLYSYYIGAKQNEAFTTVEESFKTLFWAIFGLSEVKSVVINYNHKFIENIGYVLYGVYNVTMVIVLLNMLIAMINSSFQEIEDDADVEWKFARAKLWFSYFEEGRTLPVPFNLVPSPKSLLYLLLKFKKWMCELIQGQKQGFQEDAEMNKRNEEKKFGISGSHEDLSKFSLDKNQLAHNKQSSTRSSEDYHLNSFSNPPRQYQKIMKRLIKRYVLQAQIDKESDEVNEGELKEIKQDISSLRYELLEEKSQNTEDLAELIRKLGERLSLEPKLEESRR
TRPC4 agonist: opens the mouse TRPC4 cation channel; HEK293 TRPC4beta/mu-opioid, Fluo4 calcium fluorescence; active compounds read high; B-score at 10 µM; Q9QUQ5; 0.49% of 310,000 active; AID 2237;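 active means B-score above 5 SD of library B-scores, and initial fluorescence ratio not above library mean plus 5 SD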;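 further: positive B-score marks a calcium rise read as TRPC4 activation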
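System – HEK293 cells stably co-expressing mouse TRPC4beta and mu-opioid receptor · Signal – Fluo4 calcium-sensitive dye fluorescence, kinetic, 1 Hz baseline · Benchmarks – buffer (low) and maximal DAMGO (high) · Read-out – B score of integrated fluorescence ratio per well · Incubation – dye loading 45 min room temperature, 110 s kinetic read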
TRPC4 PAM: allosterically enhances the mouse TRPC4 cation channel; Q9QUQ5; HEK293 TRPC4beta/mu-opioid, DAMGO EC20, Fluo-4 Ca2+ flux; active compounds read high; B-score at 10 µM; 0.42% of 310,000 active;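 active means B-score of calcium response area above 5 SD of library B-scores, with initial fluorescence ratio within 5 SD of library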;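 further: B-score of integrated fluorescence ratio over time as area under calcium response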
TRPC6 inhibitor: mouse TRPC6 channel inhibition; Q61143; HEK293-TRPC6, membrane potential dye, ACh-evoked depolarization; active compounds read low; B-score at 10 µM; 1.1% of 310,000 active; AID 2553;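 active means B-score under library mean minus 3 SD, initial fluorescence not abnormally high, positive integrated signal ratio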;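 further: B-score derived from integrated fluorescence ratio over the kinetic read; more negative B-score means stronger inhibition of depolarization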
TRPC4 block: TRPC4 (mouse) channel inhibition; Q9QUQ5; HEK293 TRPC4beta/mu-opioid, DAMGO-evoked Fluo4 calcium flux; active compounds read low; B-score at 10 µM; 0.39% of 300,000 active; AID 2247;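 active means B-score over 3 SD under the library average, no early fluorescence shift, positive overall ratio signal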
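Material: HEK293 cells with stable TRPC4beta plus mu-opioid receptor expression / Probe or stimulus: DAMGO in two steps, submaximal then maximal / Compound: single concentration per test compound / Technique: kinetic Fluo4 fluorescence imaging of calcium influx / Read-out: per-well B score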
Kir21 block: blocks the mouse Kir2.1 inward-rectifier potassium channel; AID 1672; P35561; B-score at 10 µM; HEK293-Kir2.1, FluxOR thallium flux fluorescence; active compounds read low; 0.85% of 310,000 active;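 active means fluorescence ratio B-score at or below minus 3 SD of library scores, with starting-brightness B-score within 2 SD, cut at about -4.2 in these data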;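 further: channel flux triggered by added potassium and thallium sulfate stimulus; B-score of peak minus minimum fluorescence over baseline after thallium stimulus; more negative B-score means stronger Kir2.1 block with less thallium influx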
TRPC4 spec 2: second selectivity test of TRPC6 inhibitors: effect on mouse TRPC4 | HEK293 TRPC4/MOR, membrane potential dye fluorescence; channel activated by saturating DAMGO dose | inhibition, % at 10 µM | 42% of 920 active | shares compounds with TRPC6 inhibitor;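 active means compounds whose fluorescence signal differed from control wells by over 3 SD, either direction, in both duplicate plates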
TRPC4 spec: selectivity of TRPC6 inhibitors: effect on mouse TRPC4. 61% of 920 active. activity change, negative = inhibition, % at 10 µM. shares compounds with TRPC6 inhibitor. HEK293 TRPC4/mu-opioid, membrane potential fluorescence;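 active means rise or fall in signal beyond 3 SD of buffer-only wells in both replicate plates, either sign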;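 further: integrated kinetic ratio of fluorescence range over baseline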
HEK293 MPD ctr 2-1: second counter-screen for TRPC6 inhibitors: parental HEK293 cells. 31% of 920 active. signal change vs control, % at 10 µM. shares compounds with TRPC6 inhibitor. parental HEK293 membrane potential dye fluorescence; maximal acetylcholine challenge after compound addition;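 active means membrane potential signal moving either way by over 3 SD of the maximum-effect control, in both duplicate plates, meaning non-specific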
HEK293 MPD ctr-1: counter-screen for TRPC6 inhibitors: effect in parental HEK293 cells; shares compounds with TRPC6 inhibitor; parental HEK293 membrane potential dye fluorescence; membrane potential signal change, % at 10 µM; 60% of 920 active;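 active means membrane potential signal shifting up or down by more than 3 SD of buffer-only wells, on both duplicate plates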
HEK293 MPD ctr-2: counter-screen for TRPC6 modulators: effect in parental HEK293 cells | membrane potential dye fluorescence | 51% of 2,400 active | membrane potential signal change, % at 10 µM | AID 488924 | shares compounds with TRPC6 inhibitor;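 active means membrane potential signal moves up or down beyond 5 SD from buffer-only wells, on both duplicate plates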
HEK293 MPD ctr 2-2: second check of TRPC6 modulator effects in parental HEK293 cells. membrane potential dye fluorescence; after compound, maximal acetylcholine stimulation. inhibition, % at 10 µM. 14% of 2,400 active. shares compounds with TRPC6 inhibitor;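 active means membrane potential signal drops by more than 5 SD from the mean control signal, in both duplicate plates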;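 further: plate controls were acetylcholine ECmax control wells for no effect and buffer only wells for full effect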
TRPC4/MOR mod: mouse TRPC4 off-target activity of TRPC6 modulators | shares compounds with TRPC6 inhibitor | HEK293 TRPC4/mu-opioid, membrane potential fluorescence | percent change from control (negative = decrease, positive = increase), % at 10 µM | 69% of 2,400 active;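 active means membrane potential signal moved up or down beyond 5 SD of buffer control wells, in both duplicate plates, actives on both sides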;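 further: plate controls were assay buffer wells for no effect and DAMGO maximal-effect wells for full effect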
TRPC4 ctr inh 2: mouse TRPC4 off-target activity of TRPC6 modulators, second screen | shares compounds with TRPC6 inhibitor | HEK293 TRPC4/mu-opioid, membrane potential dye fluorescence; stimulated with maximal-effect DAMGO | inhibition, % at 10 µM | 55% of 2,400 active | AID 488928;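 active means drop in membrane potential signal beyond 5 SD of the control wells in both duplicate plates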;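 further: TRPC4 counter screen for TRPC6 hits run under conditions tuned for TRPC6 not TRPC4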
TRPC6 block conf: mouse TRPC6 inhibitor confirmation | inhibition, % at 10 µM | HEK293-TRPC6, membrane potential dye, ACh-evoked depolarization | AID 488960 | 43% of 3,300 active | shares compounds with TRPC6 inhibitor;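 active means fluorescence ratio falls more than 5 SD below the full-stimulation control mean, in both duplicate runs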;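 further: integrated fluorescence ratio of peak minus minimum over baseline after agonist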
TRPC6 act confirm: confirmation of mouse TRPC6 activators; HEK293-TRPC6 membrane potential dye fluorescence, FDSS; 11% of 2,800 active; activation, % at 10 µM; shares compounds with TRPC6 inhibitor;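 active means ratio signal rise beyond 5 SD above unstimulated control wells' mean, seen in both duplicate runs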;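 further: plate controls were buffer EC0 wells for no effect and acetylcholine ECmax response for full effect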
Starred values were filed as active, the others as inactive; i = inactive; nt = not tested or not shown. A selection: hits, their analogues and other compounds. The true share with any hit is near 2.9%.

SMILES	TRPC6 act	TRPC4 agonist	TRPC4 PAM	TRPC6 inhibitor	TRPC4 block	Kir21 block	HEK293 MPD ctr-2	HEK293 MPD ctr 2-2	TRPC4/MOR mod	TRPC4 ctr inh 2	TRPC6 block conf	TRPC6 act confirm	others
CCNc1nc(CN2CCCCC2)nc2scc(-c3ccccc3)c12	i	i	i	-5.83*	i	-3.04	i	i	i	39.0%*	i	i
CCC(C)N1C(=O)CCC1C(=O)NCCc1ccc(Cl)cc1 (centres undefined)	i	i	i	i	i	-0.79	nt	nt	nt	nt	nt	nt
CCOC(=O)C1CCCN(C(=O)c2sc3nc(C)nc(N(CC)CC)c3c2C)C1 (centres undefined)	i	i	i	-5.22*	i	1.02	110.0%*	i	22.5%*	36.0%*	37.5%*	nt
CCOC(=O)c1ccc2[nH]cc(C(C)=O)c(=O)c2c1	i	i	i	-7.47*	i	0.18	nt	nt	nt	nt	i	i	TRPC4 spec 2=i;TRPC4 spec=-25.6%*;HEK293 MPD ctr 2-1=i;HEK293 MPD ctr-1=-422.5%*
CC(C)c1ccc(N=C2N=C(N)c3ccccc32)cc1	i	i	i	-6.08*	i	-4.45*	i	i	-29.0%*	77.0%*	73.0%*	i
Cc1ccc(C(C(=O)NC2CCCCC2)N(C(=O)Cc2c[nH]c3ccccc23)c2ccccc2C)o1 (centres undefined)	i	i	i	i	i	0.01	nt	nt	nt	nt	nt	nt
Cc1ccc(OCC(O)CN2CCC(Cc3ccccc3)CC2)c(C)c1 (centres undefined)	i	i	i	-5.33*	i	-4.58*	448.5%*	i	93.5%*	81.0%*	46.5%*	nt
COc1ccc(Cl)cc1Nc1nc(N)c2ccccc2n1	i	i	i	-10.8*	i	-0.94	nt	nt	nt	nt	80.9%*	i	TRPC4 spec 2=46.5%*;TRPC4 spec=-20.0%*;HEK293 MPD ctr 2-1=i;HEK293 MPD ctr-1=-185.0%*
CC(C(=O)Nc1ccc(F)cc1Cl)N(C)CCOc1ccccc1 (centres undefined)	i	i	i	i	i	0.17	nt	nt	nt	nt	nt	nt
CCOC(=O)c1cnc2ccc(C)cc2c1Nc1ccc(N2CCOCC2)cc1	i	i	i	-5.73*	i	-0.44	-154.5%*	68.5%*	-32.5%*	44.0%*	67.5%*	i
O=[N+]([O-])c1ccc(OCCCCN2CCc3ccccc3C2)cc1	i	i	i	-8.36*	i	-0.9	nt	nt	nt	nt	i	i	TRPC4 spec 2=43.5%*;TRPC4 spec=i;HEK293 MPD ctr 2-1=i;HEK293 MPD ctr-1=i
CN(C)CCCN1C(=O)c2cc3ccccc3cc2C1=O	i	i	i	i	i	-0.02	nt	nt	nt	nt	nt	nt
Cn1c(SCC(=O)Nc2sc3c(c2C#N)CCC3)nnc1C1COc2ccccc2O1 (centres undefined)	i	i	i	-10.5*	i	-0.35	nt	nt	nt	nt	62.6%*	nt	TRPC4 spec 2=i;TRPC4 spec=i;HEK293 MPD ctr 2-1=i;HEK293 MPD ctr-1=i
Fc1cccc(NCc2cn3ccccc3n2)c1	i	i	i	-5.48*	i	0.03	i	i	i	i	i	i
OC(C#CCN1CCCC1)(c1ccccc1)c1cccnc1 (centres undefined)	i	i	i	-6.09*	i	-0.41	i	69.0%*	i	i	81.5%*	i
CC1CCN(CC(C)CNC(=O)c2cc(-c3ccccn3)nc3ccccc23)CC1 (centres undefined)	i	i	i	-8.58*	i	-0.83	nt	nt	nt	nt	i	i	TRPC4 spec 2=70.0%*;TRPC4 spec=i;HEK293 MPD ctr 2-1=208.5%*;HEK293 MPD ctr-1=i
Cc1ccc(-c2nn3c(C)nnc3s2)cc1NC(=O)c1cccnc1	i	i	i	-9.7*	i	-1.6	-244.5%*	i	-43.0%*	40.5%*	i	i
CCC[N+]1(CC#CCC(c2ccccc2)c2ccccc2)CCCCC1	i	i	i	-5.21*	i	-4.16	i	i	11.5%*	i	42.0%*	i
CCN(CC)c1nc(C)c(C(=S)Nc2cc([N+](=O)[O-])ccc2Cl)s1	i	i	i	i	i	0.51	nt	nt	nt	nt	nt	nt
Cc1ccc2nc(SCC(=O)Nc3ccccc3N3CCOCC3)c(C#N)cc2c1	i	i	i	i	i	-0.2	nt	nt	nt	nt	nt	nt
O=C(O)c1ccc(-n2nc(C(F)(F)F)c3c2-c2ccoc2CC3)cc1	i	i	i	i	i	-0.75	nt	nt	nt	nt	nt	nt
FC(F)(F)c1ccccc1NC(=S)NN=C1CCCCCC1	i	i	i	i	i	-0.89	nt	nt	nt	nt	nt	nt
COc1cccc(C2c3[nH]c4ccccc4c3C[C@H]3C(=O)N(C4CC4)CC(=O)N23)c1 (some centres undefined)	i	i	i	i	i	-0.32	nt	nt	nt	nt	nt	nt
Cc1ccc(Nc2nc(-c3sc(N)nc3C)cs2)cc1	i	i	i	-7.66*	i	-0.54	nt	nt	nt	nt	i	i	TRPC4 spec 2=i;TRPC4 spec=-10.9%*;HEK293 MPD ctr 2-1=i;HEK293 MPD ctr-1=-237.0%*
O=C(Nc1ccc2ccccc2c1)c1ccc(Cl)cc1Cl	i	i	i	i	i	1.63	nt	nt	nt	nt	nt	nt
CN(C)CCCNc1c2ccccc2nc2ccccc12	i	i	i	-10.7*	-6*	-0.46	-267.5%*	177.0%*	-43.5%*	78.5%*	88.5%*	i
Cc1cccc(C)c1-n1c(C)nn(CCOc2ccccc2)c1=O	i	i	i	i	i	0.7	nt	nt	nt	nt	nt	nt
